In the library only some 3.1% were active in any assay of this set; here they are far more common.
HSP90 inh = HSP90 inhibitors, primary screen, cell lysate, luminescence; inhibition, % at 5.6 µM; Rabbit reticulocyte lysate, luciferase refolding luminescence, 3 h; AID 1789, 2009; Heat shock protein HSP 90 (rabbit reticulocyte lysate; luciferase refolding); hit rate 0.91% among 290,000;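 active = inhibition above the screen-wide mean plus 3 SD, computed separately per campaign, cut at about 16% in these data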;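 note: inhibitors lower the luminescence because luciferase stays unfolded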
HSF-1 act = HSF-1 activators, primary screen, NIH3T3-HGL cells, MG132 stress, luminescence, single point. NIH3T3-HGL HSF-1 luciferase reporter, 8 h; 100% = twice DMSO control signal. activation, % at 9 µM. hit rate 1.7% among 300,000. AID 504408, 2011;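 active = mean replicate activation of at least 50% with a set share of replicates each reaching 50%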
HSF1 inh = HSF1 inhibitors in luciferase reporter cells, primary screen, cell-based, NIH3T3, luminescence; NIH3T3-HGL HSE-luciferase, MG132-induced, luminescence 8 h; stronger effect = lower value; activity change, negative = inhibition, % at 7.5 µM (by protocol); hit rate 0.77% among 300,000;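 active = more than half of replicate wells show activity change below -50%, luminescence cut by over half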;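 note: luciferase reports HSF-1 transcriptional activity via heat shock element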
TbHK1 inh = Trypanosoma brucei hexokinase 1 inhibitors, primary screen, biochemical, G6PDH-coupled NADH absorbance, MLSCN library | hit rate 0.11% among 220,000 | hexokinase 1 [Trypanosoma brucei] | recombinant TbHK1, G6PDH-coupled NADH A340 | inhibition, % at 10 µM | AID 1430, 2008;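 active = inhibition of 50% or more in the single-dose primary screen; inactive = inhibition below 50%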
HKDC1 inh = HKDC1 hexokinase inhibitors, primary screen, biochemical, fluorescence, uHTS; inhibition, % at 20 µM; hit rate 0.16% among 340,000; AID 493160, 2011; recombinant HKDC1, G6PDH/diaphorase resazurin coupled fluorescence;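 active = inhibition above about 35% when tested at 20 µM, limit read from the data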
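Test system: recombinant HKDC1 (HK5) hexokinase enzyme, produced in-house / Doses: 20 µM test compound, 1% DMSO / Timing: 90 min, room temperature / Detection: G6PDH/diaphorase-coupled fluorescence, 1 mM NADP, 100 µM resazurin, 525/613 nm / Control set: DMSO wells with and without enzyme mix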
Hsp70 activator = Hsp70 transcriptional activators, primary screen, cell-based, HeLa, Hsp70 promoter luciferase, luminescence, 10 µM. AID 1203, 2008. hit rate 0.04% among 200,000. activation, % at 10 µM. HeLa Hsp70 promoter luciferase reporter; scaled: vehicle 0, proteasome-inhibitor control 100%;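 active = activation above the mean across all tested compounds plus 3 SD, cutoff set per campaign, cut at about 5.5% in these data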
HSP90 confirm = HSP90 inhibitors, confirmation, cell lysate, luminescence | shares compounds with HSP90 inh | rabbit reticulocyte lysate, luciferase refolding luminescence, 3 h | inhibition, % at 5.9 µM | hit rate 64% among 2,300; in the data active = inhibition above about 18%
luciferase ctr = firefly luciferase inhibitors, HSP90 counter-screen, confirmation, artefact control for HSP90 inhibitor project, biochemical, luminescence, triplicate; hit rate 48% among 2,300; AID 1847, 2009; shares compounds with HSP90 inh; purified native firefly luciferase; inhibition, % at 5.9 µM;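 active = inhibition above the mean inhibition of all tested sample wells plus 3 SD, cut at about 10% in these data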
Target sequence (P08659 whole entry, looked up): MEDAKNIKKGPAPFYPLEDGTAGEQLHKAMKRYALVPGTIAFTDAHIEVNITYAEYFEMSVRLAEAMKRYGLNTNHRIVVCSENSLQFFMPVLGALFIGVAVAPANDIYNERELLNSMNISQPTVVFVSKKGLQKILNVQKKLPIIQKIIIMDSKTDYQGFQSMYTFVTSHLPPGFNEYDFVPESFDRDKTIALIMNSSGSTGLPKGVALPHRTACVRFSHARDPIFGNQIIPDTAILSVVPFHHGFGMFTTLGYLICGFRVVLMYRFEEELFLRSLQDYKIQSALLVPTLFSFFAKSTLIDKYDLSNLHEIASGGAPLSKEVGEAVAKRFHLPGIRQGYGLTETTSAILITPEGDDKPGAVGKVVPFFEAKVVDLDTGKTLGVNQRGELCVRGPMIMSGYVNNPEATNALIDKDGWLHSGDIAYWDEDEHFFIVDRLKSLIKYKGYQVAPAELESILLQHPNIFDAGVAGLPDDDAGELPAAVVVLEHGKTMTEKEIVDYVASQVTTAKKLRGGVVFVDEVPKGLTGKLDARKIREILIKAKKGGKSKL
Each line names hits and unclear results; the compound was inactive in the other large screens (follow-up assays come after a bar, where shown).

Cc1ccc(CN2CC(C(=O)NCCC3=CCCCC3)CC2=O)cc1 (configuration not stated)	none (no result: HSP90 inh, HSF-1 act, HSF1 inh, TbHK1 inh, Hsp70 activator)
CC(Oc1ccccc1)C(=O)Nc1ccc(S(=O)(=O)Nc2nccs2)cc1 (configuration not stated)	HSP90 inh 41 (no result: TbHK1 inh, Hsp70 activator) | HSP90 confirm inactive | luciferase ctr inactive
CCOC(=O)C1CCCN(C(=O)c2cc(S(=O)(=O)N(C)C)ccc2N2CCCC2)C1 (configuration not stated)	none (no result: HSP90 inh, TbHK1 inh, Hsp70 activator)
Cc1ccccc1C(=O)N1CCC(C(=O)NN2C(=O)NC3(CCC(C)CC3)C2=O)CC1 (configuration not stated)	none (no result: HSP90 inh, HSF-1 act, HSF1 inh, TbHK1 inh, Hsp70 activator)
COCCCN1C(=O)c2ccc(C(=O)NCCc3ccccc3)cc2C1=O	HSP90 inh 22 (no result: TbHK1 inh, Hsp70 activator) | HSP90 confirm 42 | luciferase ctr 24
COc1ccc(CCN2CC(C(=O)N(C)CCOc3ccccc3)CCC2=O)cc1 (configuration not stated)	none (no result: TbHK1 inh, Hsp70 activator)
CC(C)(C)/C(O)=C/c1nc2cc(Cl)ccc2oc1=O	HSP90 inh 80 (no result: Hsp70 activator) | HSP90 confirm 81 | luciferase ctr inactive
Fc1ccccc1OCCSc1nnnn1-c1ccccc1	HSP90 inh 25 | HSP90 confirm 29 | luciferase ctr inactive
C[C@H](CO)N1C[C@H](C)[C@@H](CN(C)C(=O)NC2CCCCC2)Oc2c(NC(=O)Nc3ccc(C(F)(F)F)cc3)cccc2C1=O	none (no result: HSP90 inh, HSF-1 act, HSF1 inh, TbHK1 inh, Hsp70 activator)
CCOc1ccc(-c2cnc3ccccc3n2)cc1	HSP90 inh 42, HSF1 inh -58 (no result: Hsp70 activator) | HSP90 confirm 86 | luciferase ctr 80
Cc1c(C(=O)NC(=S)N(Cc2ccccc2)c2ccccn2)cccc1[N+](=O)[O-]	none (no result: HSP90 inh, HSF-1 act, HSF1 inh, TbHK1 inh, Hsp70 activator)
Cc1ccc2c(c1)N(C(=O)CCC(=O)NCc1cccnc1)CC(C)O2 (configuration not stated)	none (no result: TbHK1 inh, Hsp70 activator)
CCOc1ccc(NC(=O)CN(C)S(=O)(=O)c2ccc(-c3ccc(=O)[nH]n3)s2)cc1	none (no result: TbHK1 inh, Hsp70 activator)
CC(=O)n1cc(CO)c2ccccc21	none (no result: TbHK1 inh, Hsp70 activator)
COc1ccc(N2CCN(C(=S)Nc3cccc(OC)c3)CC2)cc1	none (no result: TbHK1 inh, Hsp70 activator)
Oc1cccc(/C=N/N=C/c2cccc(O)c2O)c1O	HSP90 inh 25 (no result: TbHK1 inh, Hsp70 activator) | HSP90 confirm 71 | luciferase ctr 74
CCOc1ccc2nc(NC(=O)c3ccccn3)sc2c1	none (no result: Hsp70 activator)
CC1CCc2nc(NC(=O)c3ccco3)sc2C1 (configuration not stated)	HSP90 inh 54 | HSP90 confirm 82 | luciferase ctr 77
COC(=O)C1C2CC(C(Br)C2Br)C1C(=O)O (configuration not stated)	none (no result: HSP90 inh, HSF-1 act, HSF1 inh, TbHK1 inh, Hsp70 activator)
COC(=O)c1sc(NC(=S)NC(=O)c2cccc(C)c2)nc1C	HSP90 inh 22.3 | HSP90 confirm inactive | luciferase ctr inactive
Cc1ccc(N=Nc2ccc3ccccc3c2O)cc1	HSP90 inh 59, HSF1 inh -73 (no result: TbHK1 inh, Hsp70 activator) | HSP90 confirm 77 | luciferase ctr 73
Cc1ccc(-n2nc(C)c3c2C(Br)C(C)(C)CC3=O)nc1 (configuration not stated)	none (no result: HSP90 inh, HSF-1 act, HSF1 inh, TbHK1 inh, Hsp70 activator)
Cc1cc(C)cc(Nc2ncc3c(n2)CC(c2ccco2)CC3=O)c1 (configuration not stated)	none
CCN1C=CC(=C2C(=O)c3ccccc3C2=O)C=C1	HSP90 inh 86, HSF1 inh -76 | HSP90 confirm 93 | luciferase ctr 87
Cc1nc(NC(=O)c2ccccc2)sc1-c1csc(Nc2ccc(C(=O)O)cc2)n1	HSP90 inh 30.9 (no result: Hsp70 activator) | HSP90 confirm inactive | luciferase ctr inactive
Cc1cc(C(=O)COc2cc(F)ccc2[N+](=O)[O-])c(C)n1CC1CCCO1 (configuration not stated)	none (no result: HSP90 inh, HSF-1 act, HSF1 inh, TbHK1 inh, Hsp70 activator)
CC(C)(C)n1ncc2c(=O)n(CC(=O)OCc3ccccc3)cnc21	HSP90 inh 84, HSF1 inh -73 | HSP90 confirm 91 | luciferase ctr 89
CCOC(=O)c1ccc(N2C(=O)CC(N3CCN(Cc4ccccc4)CC3)C2=O)cc1 (configuration not stated)	none
CCc1cc2c(-n3nc(C)cc3C)ncnc2s1	HSP90 inh 39 | HSP90 confirm inactive | luciferase ctr inactive

Bioassay records deposited in PubChem by several laboratories.
